Experimental data taken from ChEMBL document CHEMBL2331097, “Synthesis of 5,7-disubstituted-4-methyl-7H-pyrrolo[2,3-d]pyrimidin-2-amines as microtubule inhibitors” (Bioorg Med Chem, 2013).
Active and inactive are the calls of the source. The rule behind the calls is not given here.

Legend:
[1] = system: JC; assay: Modulatory activity at P-gp in mouse JC cells assessed as lowest drug concentration required to increase intracellular [3H]taxol accumulation pretreated for 30 mins prior to [3H]taxol addition measured after 60 mins by liquid scintillation counting analysis; type: cell-based
Summary of the method: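 JC cells were seeded at about 25% confluency and grown 3–4 days to near confluency. Medium was switched to serum-free, and compounds were preincubated for 30 min at 37 °C. About 0.1 µCi [³H]Taxol (75 Ci/mmol) per well followed, for 60 min at 37 °C. Cells were washed twice with ice-cold PBS and lysed in 1% SDS. Intracellular label was counted by liquid scintillation, and the lowest concentration giving maximal accumulation was recorded.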

[2] = Cytotoxicity against mouse JC cells assessed as inhibition of cell survival after 48 hrs by SRB assay; type: functional, cell-based
Summary of the method: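 JC (CRL-2116) cells kept in RPMI-1640 with L-glutamine, 10% FBS and 50 μg/ml gentamicin at 37 °C, 5% CO₂. Cells were seeded at about 20% confluency and left 24 h to attach, then exposed to a range of concentrations for 48 h. Cells were PBS-washed, fixed in 10% trichloroacetic acid and stained with 0.4% SRB in 1% acetic acid. Dye was dissolved in 10 mM Tris and absorbance read at 570 nm.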

[3] = Ratio of compound IC50 to paclitaxel IC50 for mouse JC cells after 48 hrs by SRB assay; type: functional
[4] = system: NCI-H226; assay: Growth inhibition of human NCI-H226 cells after 48 hrs by SRB assay; type: functional; conditions: NCI-H226, 48 h
[5] = system: HL-60; assay: Growth inhibition of human HL60 cells after 48 hrs by SRB assay; type: functional; conditions: HL-60, 48 h
[6] = system: HCT-116; assay: Growth inhibition of human HCT116 cells after 48 hrs by SRB assay; type: functional; conditions: HCT-116, 48 h
[7] = system: SF-539; assay: Growth inhibition of human SF539 cells after 48 hrs by SRB assay; type: functional; conditions: SF-539, 48 h
[8] = system: MDA-MB-231; assay: Growth inhibition of human MDA-MB-231 cells after 48 hrs by SRB assay; type: functional; conditions: MDA-MB-231, 48 h
[9] = system: UO-31; assay: Growth inhibition of human UO31 cells after 48 hrs by SRB assay; type: functional; conditions: UO-31, 48 h
[10] = system: OVCAR-4; assay: Growth inhibition of human OVCAR4 cells after 48 hrs by SRB assay; type: functional; conditions: OVCAR-4, 48 h
[11] = system: A549; assay: Growth inhibition of human A549/ATCC cells after 48 hrs by SRB assay; type: functional; conditions: A549, 48 h
[12] = system: Malme-3M; assay: Growth inhibition of human MALME-3M cells after 48 hrs by SRB assay; type: functional
[13] = system: RXF 393; assay: Growth inhibition of human RXF393 cells after 48 hrs by SRB assay; type: functional; conditions: RXF 393, 48 h
[14] = Growth inhibition of human EKVX cells after 48 hrs by SRB assay; type: functional
[15] = system: HT-29; assay: Growth inhibition of human HT-29 cells after 48 hrs by SRB assay; type: functional; conditions: HT-29, 48 h
[16] = system: OVCAR-5; assay: Growth inhibition of human OVCAR5 cells after 48 hrs by SRB assay; type: functional; conditions: OVCAR-5, 48 h
[17] = system: T47D; assay: Growth inhibition of human T47D cells after 48 hrs by SRB assay; type: functional
[18] = system: K562; assay: Growth inhibition of human K562 cells after 48 hrs by SRB assay; type: functional; conditions: K562, 48 h
[19] = system: BT-549; assay: Growth inhibition of human BT549 cells after 48 hrs by SRB assay; type: functional; conditions: BT-549, 48 h
[20] = system: UACC-62; assay: Growth inhibition of human UACC62 cells after 48 hrs by SRB assay; type: functional; conditions: UACC-62, 48 h
[21] = system: NCI-H23; assay: Growth inhibition of human NCI-H23 cells after 48 hrs by SRB assay; type: functional; conditions: NCI-H23, 48 h
[22] = Growth inhibition of human Hs 578T cells after 48 hrs by SRB assay; type: functional
[23] = system: SF-295; assay: Growth inhibition of human SF295 cells after 48 hrs by SRB assay; type: functional; conditions: SF-295, 48 h
[24] = system: HCT-15; assay: Growth inhibition of human HCT15 cells after 48 hrs by SRB assay; type: functional; conditions: HCT-15, 48 h
[25] = system: NCI/ADR-RES; assay: Growth inhibition of human NCI/ADR-RES cells after 48 hrs by SRB assay; type: functional
[26] = system: SK-MEL-2; assay: Growth inhibition of human SK-MEL-2 cells after 48 hrs by SRB assay; type: functional; conditions: SK-MEL-2, 48 h
[27] = system: NCI-H522; assay: Growth inhibition of human NCI-H522 cells after 48 hrs by SRB assay; type: functional; conditions: NCI-H522, 48 h
[28] = system: SR; assay: Growth inhibition of human SR cells after 48 hrs by SRB assay; type: functional
[29] = system: UACC-257; assay: Growth inhibition of human UACC257 cells after 48 hrs by SRB assay; type: functional; conditions: UACC-257, 48 h
[30] = system: IGROV-1; assay: Growth inhibition of human IGROV1 cells after 48 hrs by SRB assay; type: functional; conditions: IGROV-1, 48 h
[31] = system: MCF7; assay: Growth inhibition of human MCF7 cells after 48 hrs by SRB assay; type: functional; conditions: MCF7, 48 h
[32] = system: U-251; assay: Growth inhibition of human U251 cells after 48 hrs by SRB assay; type: functional; conditions: U-251, 48 h
[33] = system: RPMI-8226; assay: Growth inhibition of human RPMI8226 cells after 48 hrs by SRB assay; type: functional; conditions: RPMI-8226, 48 h
[34] = system: MDA-MB-468; assay: Growth inhibition of human MDA-MB-468 cells after 48 hrs by SRB assay; type: functional; conditions: MDA-MB-468, 48 h
[35] = system: COLO 205; assay: Growth inhibition of human COLO205 cells after 48 hrs by SRB assay; type: functional; conditions: COLO 205, 48 h
[36] = system: SF-268; assay: Growth inhibition of human SF268 cells after 48 hrs by SRB assay; type: functional; conditions: SF-268, 48 h
[37] = system: SN12C; assay: Growth inhibition of human SN12C cells after 48 hrs by SRB assay; type: functional
[38] = system: MDA-MB-435; assay: Growth inhibition of human MDA-MB-435 cells after 48 hrs by SRB assay; type: functional; conditions: MDA-MB-435, 48 h
[39] = system: OVCAR-3; assay: Growth inhibition of human OVCAR3 cells after 48 hrs by SRB assay; type: functional; conditions: OVCAR-3, 48 h
[40] = system: SNB-75; assay: Growth inhibition of human SNB75 cells after 48 hrs by SRB assay; type: functional; conditions: SNB-75, 48 h
[41] = system: M14; assay: Growth inhibition of human M14 cells after 48 hrs by SRB assay; type: functional; conditions: M14, 48 h
[42] = Growth inhibition of human HCC2998 cells after 48 hrs by SRB assay; type: functional; conditions: HCC 2998, 48 h
[43] = system: CCRF-CEM; assay: Growth inhibition of human CCRF-CEM cells after 48 hrs by SRB assay; type: functional
[44] = system: SNB-19; assay: Growth inhibition of human SNB19 cells after 48 hrs by SRB assay; type: functional; conditions: SNB-19, 48 h
[45] = system: DU-145; assay: Growth inhibition of human DU145 cells after 48 hrs by SRB assay; type: functional; conditions: DU-145, 48 h
[46] = system: OVCAR-8; assay: Growth inhibition of human OVCAR8 cells after 48 hrs by SRB assay; type: functional; conditions: OVCAR-8, 48 h
[47] = system: TK-10; assay: Growth inhibition of human TK10 cells after 48 hrs by SRB assay; type: functional; conditions: TK-10, 48 h
[48] = system: NCI-H322M; assay: Growth inhibition of human NCI-H322M cells after 48 hrs by SRB assay; type: functional
[49] = system: NCI-H460; assay: Growth inhibition of human NCI-H460 cells after 48 hrs by SRB assay; type: functional; conditions: NCI-H460, 48 h
[50] = system: PC-3; assay: Growth inhibition of human PC3 cells after 48 hrs by SRB assay; type: functional; conditions: PC-3, 48 h
[51] = system: LOX IMVI; assay: Growth inhibition of human LOXIMVI cells after 48 hrs by SRB assay; type: functional
[52] = system: SK-MEL-5; assay: Growth inhibition of human SK-MEL-5 cells after 48 hrs by SRB assay; type: functional; conditions: SK-MEL-5, 48 h
[53] = system: KM12; assay: Growth inhibition of human KM12 cells after 48 hrs by SRB assay; type: functional; conditions: KM12, 48 h
[54] = system: SK-OV-3; assay: Growth inhibition of human SKOV3 cells after 48 hrs by SRB assay; type: functional; conditions: SK-OV-3, 48 h
[55] = system: CAKI-1; assay: Growth inhibition of human CAKI-1 cells after 48 hrs by SRB assay; type: functional; conditions: CAKI-1, 48 h
[56] = system: HOP-62; assay: Growth inhibition of human HOP62 cells after 48 hrs by SRB assay; type: functional; conditions: HOP-62, 48 h
[57] = system: HOP-92; assay: Growth inhibition of human HOP92 cells after 48 hrs by SRB assay; type: functional; conditions: HOP-92, 48 h
[58] = system: A498; assay: Growth inhibition of human A498 cells after 48 hrs by SRB assay; type: functional; conditions: A498, 48 h
[59] = system: ACHN; assay: Growth inhibition of human ACHN cells after 48 hrs by SRB assay; type: functional
[60] = system: SK-MEL-28; assay: Growth inhibition of human SK-MEL-28 cells after 48 hrs by SRB assay; type: functional; conditions: SK-MEL-28, 48 h
[61] = system: 786-0; assay: Growth inhibition of human 786-0 cells after 48 hrs by SRB assay; type: functional; conditions: 786-0, 48 h
[62] = system: SW-620; assay: Growth inhibition of human SW620 cells after 48 hrs by SRB assay; type: functional; conditions: SW-620, 48 h

COc1cc(Cn2cc(Sc3cc(OC)c(OC)c(OC)c3)c3c(C)nc(N)nc32)cc(OC)c1OC
LED [1]: inactive | IC50 [2]: > 100000 nM

COc1cc(CCc2cn(Cc3cc(OC)c(OC)c(OC)c3)c3nc(N)nc(C)c23)cc(OC)c1OC
LED [1]: inactive | IC50 [2]: 1000 nM | Ratio IC50 [3]: 6.6

Cc1nc(N)nc2c1c(Sc1ccccc1)cn2Cc1ccccc1
LED [1]: inactive | IC50 [2]: 4000 nM

CC(=O)O[C@H]1C(=O)[C@@]2(C)[C@H]([C@H](OC(=O)c3ccccc3)[C@]3(O)C[C@H](OC(=O)[C@H](O)[C@@H](NC(=O)c4ccccc4)c4ccccc4)C(C)=C1C3(C)C)[C@]1(OC(C)=O)CO[C@@H]1C[C@@H]2O [PACLITAXEL]
IC50 [2]: 150 nM

COc1ccc(Cn2cc(CCc3cc(OC)c(OC)c(OC)c3)c3c(C)nc(N)nc32)cc1
GI50 [4]: 927 nM | GI50 [5]: 220 nM | GI50 [6]: 265 nM | GI50 [7]: 96.4 nM | GI50 [8]: 361 nM | GI50 [9]: 397 nM | GI50 [10]: 338 nM | GI50 [11]: 329 nM | GI50 [12]: 284 nM | GI50 [13]: 44.1 nM | LED [1]: 0.2 µM | GI50 [14]: 348 nM | GI50 [15]: 247 nM | GI50 [16]: 596 nM | IC50 [2]: 600 nM | GI50 [17]: 443 nM | GI50 [18]: 116 nM | GI50 [19]: 440 nM | GI50 [20]: 61.5 nM | GI50 [21]: 428 nM | GI50 [22]: 139 nM | GI50 [23]: 83.9 nM | GI50 [24]: 242 nM | GI50 [25]: 202 nM | Ratio IC50 [3]: 4 | GI50 [26]: 446 nM | GI50 [27]: 31.6 nM | GI50 [28]: 120 nM | GI50 [29]: > 1000 nM | GI50 [30]: 154 nM | GI50 [31]: 46.4 nM | GI50 [32]: 311 nM | GI50 [33]: 713 nM | GI50 [34]: 52.4 nM | GI50 [35]: 204 nM | GI50 [36]: 379 nM | GI50 [37]: 499 nM | GI50 [38]: 32.1 nM | GI50 [39]: 164 nM | GI50 [40]: 172 nM | GI50 [41]: 204 nM | GI50 [42]: 191 nM | GI50 [43]: > 1000 nM | GI50 [44]: 234 nM | GI50 [45]: 337 nM | GI50 [46]: 334 nM | GI50 [47]: 686 nM | GI50 [48]: 712 nM | GI50 [49]: 251 nM | GI50 [50]: 301 nM | GI50 [51]: 364 nM | GI50 [52]: 110 nM | GI50 [53]: 264 nM | GI50 [54]: 251 nM | GI50 [55]: 206 nM | GI50 [56]: 362 nM | GI50 [57]: > 1000 nM | GI50 [58]: 115 nM | GI50 [59]: 216 nM | GI50 [60]: 417 nM | GI50 [61]: 575 nM | GI50 [62]: 208 nM

COc1ccccc1Sc1cn(Cc2ccccc2)c2nc(N)nc(C)c12
LED [1]: 1.5 µM | IC50 [2]: 11000 nM

COc1cccc(Cn2cc(CCc3cc(OC)c(OC)c(OC)c3)c3c(C)nc(N)nc32)c1
LED [1]: 0.5 µM | IC50 [2]: 1400 nM
